Reference: ChEMBL document CHEMBL1128192, “Differences in backbone structure between angiotensin II agonists and type I antagonists” (J Med Chem, 1995)
Where a SMILES comes first, the peptide text is derived from it. [ ]: non-standard residue; d: D form. Nva(5-OH) = N[C@@H](CCCO)C(=O)O; Aib = CC(C)(N)C(=O)O; Sar = CNCC(=O)O

Key:
[1] = molecular target: T1, Angiotensin II receptor (AT-1) type-1 (Rattus norvegicus, UniProt P29089+P25095); assay: Antagonist activity against Angiotensin II receptor type 1 as pA2; format: functional
T1 sequence (P29089 whole entry): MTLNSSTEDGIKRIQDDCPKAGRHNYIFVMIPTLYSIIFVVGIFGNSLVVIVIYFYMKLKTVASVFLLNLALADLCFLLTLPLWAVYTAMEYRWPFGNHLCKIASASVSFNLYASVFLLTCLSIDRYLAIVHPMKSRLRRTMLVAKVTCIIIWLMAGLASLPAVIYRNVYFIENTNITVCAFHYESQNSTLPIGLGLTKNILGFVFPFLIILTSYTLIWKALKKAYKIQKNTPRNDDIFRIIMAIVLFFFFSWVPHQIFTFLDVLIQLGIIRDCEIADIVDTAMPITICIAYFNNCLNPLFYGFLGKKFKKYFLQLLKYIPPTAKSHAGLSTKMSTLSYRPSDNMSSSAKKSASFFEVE
T1 sequence (P25095 whole entry): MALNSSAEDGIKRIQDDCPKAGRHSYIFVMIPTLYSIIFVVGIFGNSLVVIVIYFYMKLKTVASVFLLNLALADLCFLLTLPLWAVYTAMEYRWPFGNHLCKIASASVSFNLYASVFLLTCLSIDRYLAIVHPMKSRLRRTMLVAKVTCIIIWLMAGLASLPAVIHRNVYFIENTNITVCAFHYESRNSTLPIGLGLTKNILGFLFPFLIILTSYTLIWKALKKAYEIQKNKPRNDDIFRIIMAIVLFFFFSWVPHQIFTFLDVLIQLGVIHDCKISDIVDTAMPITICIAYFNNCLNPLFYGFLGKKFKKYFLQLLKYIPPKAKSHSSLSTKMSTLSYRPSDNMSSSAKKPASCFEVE
Summary of the method: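 Isolated uterus from diethylstilbestrol-primed (25 μg im, 24 h) female virgin Sprague–Dawley rats, in DeJalons solution. An ANGII noncumulative dose-response curve was first set up in each tissue. Antagonist was added 2 min before ANGII, with EC50 reproducibility checked before and after. pA2 is the −log antagonist concentration that cuts the ED50 ANGII response to that of an ED50/2 dose, as the mean of ≥3 tissues.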

[2] = molecular target: Angiotensin II receptor (Rattus norvegicus) (UniProt P29089+P25095+P35351); assay: Agonist activity at Angiotensin II receptor; format: functional
Summary of the method: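 Uteri from female virgin Sprague–Dawley rats (150–200 g) given 25 μg diethylstilbestrol im 24 h before sacrifice. Horns were cleaned and bathed in DeJalons solution. Contractions were recorded with noncumulative dosing, with washout at peak response and 10 min rest between challenges. Activity is relative to human ANGII as standard, as the mean of at least three tissues.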

Sequence of Angiotensin II receptor (Rattus norvegicus) (P35351 whole entry, looked up, one chain of several): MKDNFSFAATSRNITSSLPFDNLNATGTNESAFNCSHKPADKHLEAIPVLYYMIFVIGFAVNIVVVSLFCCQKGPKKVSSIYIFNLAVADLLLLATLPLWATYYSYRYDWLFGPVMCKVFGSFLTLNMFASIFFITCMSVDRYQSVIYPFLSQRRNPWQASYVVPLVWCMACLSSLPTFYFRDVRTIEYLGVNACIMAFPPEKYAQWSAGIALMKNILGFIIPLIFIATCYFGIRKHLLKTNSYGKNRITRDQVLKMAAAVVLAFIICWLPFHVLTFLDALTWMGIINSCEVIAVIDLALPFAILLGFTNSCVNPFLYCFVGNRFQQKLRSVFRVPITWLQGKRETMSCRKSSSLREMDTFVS

SMILES | pA2 [1] | Agonist activity [2] [%]
CC[C@H](C)[C@H](NC(=O)[C@H](CCCO)NC(=O)[C@@H](NC(=O)[C@H](CCCN=C(N)N)NC(=O)CNC)C(C)C)C(=O)N[C@@H](Cc1c[nH]cn1)C(=O)N1CCC[C@H]1C(=O)N[C@@H](Cc1ccccc1)C(=O)O (H-[Sar]RV[Nva(5-OH)]IHPF-OH) | < 6 | –
CC[C@H](C)[C@H](NC(=O)C(Cc1ccc(C(=O)O)cc1)NC(=O)[C@@H](NC(=O)[C@H](CCCN=C(N)N)NC(=O)CNC)C(C)C)C(=O)N[C@@H](Cc1c[nH]cn1)C(=O)N1CCC[C@H]1C(=O)N[C@@H](Cc1ccccc1)C(=O)O (mixture of isomers) | < 5 | –
CC[C@H](C)[C@H](NC(=O)[C@H](Cc1ccc(O)cc1)NC(=O)[C@@H](NC(=O)[C@H](CCCN=C(N)N)NC(=O)[C@@H](N)CC(=O)O)C(C)C)C(=O)N[C@@H](Cc1c[nH]cn1)C(=O)N1CCC[C@H]1C(=O)N[C@@H](CCOC)C(=O)O | 7.5 | < 0.1
CC[C@H](C)[C@H](NC(=O)[C@@H]1CCCN1C(=O)[C@H](Cc1c[nH]cn1)NC(=O)[C@@H](NC(=O)[C@H](CCCO)NC(=O)[C@@H](NC(=O)[C@H](CCCN=C(N)N)NC(=O)C(C)(C)N)C(C)C)[C@@H](C)CC)C(=O)O (H-[Aib]RV[Nva(5-OH)]IHPI-OH) | 6.2 | –
CC[C@H](C)[C@H](NC(=O)[C@@H]1CCCN1C(=O)[C@H](Cc1c[nH]cn1)NC(=O)[C@@H](NC(=O)[C@H](CCCO)NC(=O)[C@@H](NC(=O)[C@H](CCCN=C(N)N)NC(=O)CNC)C(C)C)[C@@H](C)CC)C(=O)O (H-[Sar]RV[Nva(5-OH)]IHPI-OH) | < 5 | –
CC[C@H](C)[C@H](NC(=O)C(Cc1ccc(C(F)(F)F)cc1)NC(=O)[C@@H](NC(=O)[C@H](CCCN=C(N)N)NC(=O)CNC)C(C)C)C(=O)N[C@@H](Cc1c[nH]cn1)C(=O)N1CCC[C@H]1C(=O)N[C@@H](Cc1ccccc1)C(=O)O (mixture of isomers) | < 5 | –
CC[C@H](C)[C@H](NC(=O)[C@H](CCCO)NC(=O)[C@@H](NC(=O)[C@H](CCCN=C(N)N)NC(=O)C(C)(C)N)C(C)C)C(=O)N[C@@H](Cc1c[nH]cn1)C(=O)N1CCC[C@H]1C(=O)N[C@@H](Cc1ccccc1)C(=O)O (H-[Aib]RV[Nva(5-OH)]IHPF-OH) | < 6 | –
CC[C@H](C)[C@H](NC(=O)[C@H](Cc1ccc(O)cc1)NC(=O)[C@@H](NC(=O)[C@H](CCCN=C(N)N)NC(=O)CNC)C(C)C)C(=O)N[C@@H](Cc1c[nH]cn1)C(=O)N1CCC[C@H]1C(=O)N[C@@H](CCOC)C(=O)O (stereo in doubt; form 1) | 7.6 | < 0.1
CC[C@H](C)[C@H](NC(=O)[C@H](Cc1ccc(O)cc1)NC(=O)[C@@H](NC(=O)[C@@H](N)CCCN=C(N)N)C(C)C)C(=O)N[C@@H](Cc1c[nH]cn1)C(=O)N1CCC[C@H]1C(=O)N[C@@H](CCOC)C(=O)O | < 6 | < 0.1
